ChEMBL document CHEMBL1122844, “Novel nonnarcotic analgesics with an improved therapeutic ratio. Structure-activity relationships of 8-(methylthio)- and 8-(acylthio)-1,2,3,4,5,6-hexahydro-2,6-methano-3-benzazocines” (J Med Chem, 1985)

tested on: Mus musculus; assay: Percent analgesic activity in mice after subcutaneous administration; 20-30%; assay type: functional; settings: not given
Procedure, shortened: (§1)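 Acetic acid writhing test in mice, 10 per group. Drug given sc or po; sc dosing simultaneous with ip 0.7% AcOH. Starting 15 min after AcOH, writhing observed for 5 min at 15-min intervals, four times in all. A mouse writhing more than once within 5 min counted as having no analgesic effect.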

SMILES | Analgesic activity [%]
C[C@H]1[C@@H]2Cc3ccc(O)cc3[C@]1(C)CCN2C [METAZOCINE] | 20

tested on: not listed separately; assay: Ratio of ED50 with/without Naloxone (0.2 mg/kg) after simultaneous injection of drug; assay type: organism-based; settings: not given
Procedure, shortened: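 Mouse acetic acid writhing test (ip 0.7% AcOH, 10 mice/group, four 5-min observations at 15-min intervals; more than one writhe in 5 min = no analgesia). ED50 determined with drug alone and with naloxone 0.2 mg/kg injected simultaneously with the drug; value is ratio of ED50 with/without naloxone.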

SMILES | Ratio
C[C@H]1C2Cc3ccc(SC(=O)c4ccccc4)cc3[C@]1(C)CCN2C | 1.7
C[C@H]1C2Cc3ccc(OC(=O)c4ccccc4)cc3[C@]1(C)CCN2C | 6.4

tested on: Mus musculus; assay: Effective dose required to produce analgesic action in mice after peroral administration; assay type: functional; settings: po; procedure, shortened: as §1

SMILES | ED50 [mg/kg]
CC(C)=CCN1CC[C@@]2(C)c3cc(OC(=O)c4ccccc4)ccc3CC1[C@@H]2C | 2.6
CCC(=O)Sc1ccc2c(c1)[C@]1(C)CCN(CCc3ccccc3)C(C2)[C@@H]1C | 7
C[C@H]1[C@H]2Cc3ccc(SC(=O)c4ccccc4)cc3[C@]1(C)CCN2C | 1
CCOC(=O)Sc1ccc2c(c1)[C@]1(C)CCN(CCc3ccccc3)C(C2)[C@@H]1C | 18.5
C[C@H]1C2Cc3ccc(SC(=O)C(C)(C)C)cc3[C@]1(C)CCN2C | 6.4
C[C@H]1C2Cc3ccc(O)cc3[C@]1(C)CCN2CCc1cccs1 | 0.071
COc1ccc(C(=O)Sc2ccc3c(c2)[C@]2(C)CCN(CC=C(C)C)C(C3)[C@@H]2C)cc1 | 5.3
C[C@H]1C2Cc3ccc(SC(=O)c4ccccc4)cc3[C@]1(C)CCN2C | 1.05
C[C@H]1C2Cc3ccc(OC(=O)c4ccccc4)cc3[C@]1(C)CCN2C | 1.7
CC(C)=CCN1CC[C@]2(C)c3cc(O)ccc3C[C@H]1[C@H]2C [(+)-PENTAZOCINE] | 1.6
CC(C)=CCN1CC[C@@]2(C)c3cc(SC(=O)c4ccccc4)ccc3CC1[C@@H]2C | 4
C[C@H]1C2Cc3ccc(SC(=O)c4ccc(Cl)cc4)cc3[C@]1(C)CCN2C | 2.8
CC(C)=CCN1CC[C@@]2(C)c3cc(SC(=O)c4ccccc4)ccc3C[C@@H]1[C@@H]2C | 0.74
C[C@H]1C2Cc3ccc(O)cc3[C@]1(C)CCN2C | 0.46
CN1CC[C@]23c4c5ccc(O)c4O[C@H]2[C@@H](O)C=C[C@H]3[C@H]1C5 [MORPHINE] | 0.52
C[C@H]1C2Cc3ccc(SC(=O)C(C)(C)C)cc3[C@]1(C)CCN2CCc1ccccc1 | 5.2
CC(C)=CCN1CC[C@@]2(C)c3cc(O)ccc3C[C@@H]1[C@@H]2C | 0.36
COc1ccc(C(=O)Sc2ccc3c(c2)[C@]2(C)CCN(CCc4ccccc4)C(C3)[C@@H]2C)cc1 | 5.3
C[C@H]1C2Cc3ccc(O)cc3[C@@]1(C)CCN2CCc1ccccc1 | 0.135
C[C@H]1[C@H]2Cc3ccc(O)cc3[C@@]1(C)CCN2C | 0.27
C[C@H]1C2Cc3ccc(SC(=O)c4ccccc4)cc3[C@]1(C)CCN2CCc1ccccc1 | 1.7
COc1ccc(C(=O)Sc2ccc3c(c2)[C@]2(C)CCN(C)C(C3)[C@@H]2C)cc1 | 4.8
CC(C)=CCN1CC[C@@]2(C)c3cc(SC(=O)c4ccc(Cl)cc4)ccc3CC1[C@@H]2C | 6
CC(=O)Sc1ccc2c(c1)[C@]1(C)CCN(C)C(C2)[C@@H]1C | 4.5

tested on: Mus musculus; assay: Percent analgesic activity in mice after peroral administration at dose 10 mg/kg; assay type: functional; settings: route oral; procedure, shortened: as §1

SMILES | Analgesic activity [%]
CC(C)=CCN1CC[C@@]2(C)c3cc(SC(=O)C(C)(C)C)ccc3CC1[C@@H]2C | 50

target: Opioid receptor (Rattus norvegicus, UniProt P33533+P34975+P33535); assay: Inhibitory activity against opiate receptor in rat using [3H]naloxone as radioligand; settings: not given

SMILES | IC50 [nM]
C[C@H]1C2Cc3ccc(SC(=O)c4ccccc4)cc3[C@]1(C)CCN2C | 1530
C[C@H]1C2Cc3ccc(OC(=O)c4ccccc4)cc3[C@]1(C)CCN2C | 107

tested on: Mus musculus; assay: Percent analgesic activity in mice after peroral administration at dose 20 mg/kg; assay type: functional; settings: route oral; procedure, shortened: as §1

SMILES | Analgesic activity [%]
C[C@H]1C2Cc3ccc(SC(=O)c4ccc(Cl)cc4)cc3[C@]1(C)CCN2CCc1ccccc1 | 40
C[C@H]1C2Cc3ccc(SC(=O)c4ccccc4)cc3[C@]1(C)CCN2CCc1cccs1 | 40
C[C@H]1C2Cc3ccc(SC(=O)c4ccccc4)cc3[C@]1(C)CCN2Cc1ccccc1 | 30

tested on: Mus musculus; assay: Percent analgesic activity in mice after subcutaneous administration at dose 10 mg/kg; assay type: functional; settings: not given; procedure, shortened: as §1

SMILES | Analgesic activity [%]
CC(C)=CCN1CC[C@]2(C)c3cc(O)ccc3C[C@H]1[C@H]2C [(+)-PENTAZOCINE] | 20
C[C@H]1[C@@H]2Cc3ccc(SC(=O)c4ccccc4)cc3[C@]1(C)CCN2C | 30
CC(C)=CCN1CC[C@@]2(C)c3cc(SC(=O)c4ccccc4)ccc3C[C@H]1[C@@H]2C | 20
